From PMC8014925 (ACS Omega, 2021)

Key:
[1] = system: β-glucuronidase; assay: β-Glucuronidase inhibition assay; assay type: biochemical, H. pomatia; conditions: for reversibility of inhibition of β-glucuronidase: enzyme activity vs enzyme concentration at four inhibitor concentrations
How it was run: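 H. pomatia β-glucuronidase (type H-1), stock 10 U/mL in 0.5 M Tris-HCl pH 7.0. Incubated 1 h at 37 °C in 0.1 M phosphate buffer pH 7.0 with pNPG (5 mM stock) and test compound or water control. Stopped with 0.5 M NaOH; pNP read at 400 nm. Final H2O2 1–10,000 μM; NaClO and PAA 1–1000 μM. Triplicates; % inhibition relative to control without test compound.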

[2] = system: arylsulfatase; assay: Arylsulfatase inhibition assay; assay type: biochemical, Helix pomatia; conditions: for type of inhibition of arylsulfatase: Lineweaver–Burk plot; for reversibility of inhibition of arylsulfatase: enzyme activity vs enzyme concentration at four inhibitor concentrations
[3] = system: estrogenic potency; conditions: cited from earlier work

SMILES: OO [H2O2, hydrogen peroxide]
- inhibition on β-glucuronidase (in words) ([1]; pH 7.0, tested 1-10,000 μM): no inhibition
- type of inhibition of arylsulfatase [2]: competitive
- reversibility of inhibition of arylsulfatase [2]: reversible
- inhibition of arylsulfatase under weak alkaline condition (in words) ([2]; pH 8): reduced inhibition
- differences in the inhibition of arylsulfatase across pH (in words) ([2]; pH range of 5–7): no significant differences

SMILES: CCCCC(CC)COC(=O)c1ccccc1C(=O)OCC(CC)CCCC (stereo not shown) [DEHP, di-2-(ethylhexyl) phthalate]
- estrogenic potency [3]: 10^–7

SMILES: OCl [hypochlorite]
- reversibility of inhibition of β-glucuronidase [1]: irreversible
- reversibility of inhibition of arylsulfatase [2]: irreversible
- IC50 ([2]; read-out: IC50 on arylsulfatase at pH 5.0, pH 5.0): 7.64 ± 0.61 µM

SMILES: CC(=O)OO [PAA, peracetic acid]
- type of inhibition of β-glucuronidase ([1]; Lineweaver–Burk plot): noncompetitive
- reversibility of inhibition of β-glucuronidase [1]: reversible
- maximum inhibition degree on β-glucuronidase ([1]; pH 7.0, tested up to 1000 μM): about 60%
- type of inhibition of arylsulfatase [2]: noncompetitive
- reversibility of inhibition of arylsulfatase [2]: reversible
- inhibition of arylsulfatase at pH 8 (in words) ([2]; pH 8, concentration below 1 mM): nearly no inhibition

SMILES: [Cd] [cadmium]
- estrogenic potency (in words) [3]: no estrogenic potency at all
